High-throughput results: PubChem, Johns Hopkins Ion Channel Center
TRPC4 PAM: TRPC4 (mouse) allosteric potentiation; Q9QUQ5; AID 2227; HEK293 TRPC4beta/mu-opioid, DAMGO EC20, Fluo-4 Ca2+ flux; stronger effect = higher value; B-score at 10 µM; hit rate 0.42% among 310,000;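 active = B-score of calcium response area above 5 SD of library B-scores, with initial fluorescence ratio within 5 SD of library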;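 note: B-score of integrated fluorescence ratio over time as area under calcium response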
TRPC6 activator: activates the mouse TRPC6 cation channel; Q61143; HEK293-TRPC6 membrane potential dye fluorescence; stronger effect = higher value; B-score at 10 µM; hit rate 0.13% among 310,000;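 active = B-score of the integrated fluorescence ratio above library mean plus 3 SD, and starting fluorescence ratio within library mean plus 5 SD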;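 note: higher score means more depolarization so channel activation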
TRPC4 act: TRPC4 (mouse) channel activation. hit rate 0.49% among 310,000. Q9QUQ5. B-score at 10 µM. HEK293 TRPC4beta/mu-opioid, Fluo4 calcium fluorescence; stronger effect = higher value;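 active = B-score above 5 SD of library B-scores, and initial fluorescence ratio not above library mean plus 5 SD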;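 note: positive B-score marks a calcium rise read as TRPC4 activation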
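Technique: kinetic Fluo4 calcium fluorescence; Test system: TRPC4beta and mu-opioid receptor HEK293 stable cells; Measure: B-scored integrated calcium fluorescence ratio; Benchmarks: low control buffer alone, high control maximal DAMGO; Schedule: 45 min room-temperature Fluo4 loading, 110 s read.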
TRPC6 inhibitor: inhibitors of mouse TRPC6 channel; B-score at 10 µM; hit rate 1.1% among 310,000; Q61143; HEK293-TRPC6, membrane potential dye, ACh-evoked depolarization; stronger effect = lower value;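 active = B-score under library mean minus 3 SD, initial fluorescence not abnormally high, positive integrated signal ratio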;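 note: B-score derived from integrated fluorescence ratio over the kinetic read; more negative B-score means stronger inhibition of depolarization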
TRPC4 inh: inhibitors of mouse TRPC4 channel; Q9QUQ5; HEK293 TRPC4beta/mu-opioid, DAMGO-evoked Fluo4 calcium flux; stronger effect = lower value; B-score at 10 µM; hit rate 0.39% among 300,000; AID 2247;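 active = B-score over 3 SD under the library average, no early fluorescence shift, positive overall ratio signal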
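Assay system: HEK293 cells with stable TRPC4beta plus mu-opioid receptor expression. Dosing: single dose. Measured by: Fluo4 Ca2+ flux fluorescence. Also added: DAMGO in two steps, submaximal then maximal. Read-out: B score from integrated Fluo4 fluorescence ratio.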
TRPC4 spec 2: second selectivity test of TRPC6 inhibitors: effect on mouse TRPC4 | shares compounds with TRPC6 inhibitor | HEK293 TRPC4/MOR, membrane potential dye fluorescence; channel activated by saturating DAMGO dose | inhibition, % at 10 µM | hit rate 42% among 920 | AID 2776;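 active = compounds whose fluorescence signal differed from control wells by over 3 SD, either direction, in both duplicate plates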
TRPC4 spec: selectivity of TRPC6 inhibitors: effect on mouse TRPC4; shares compounds with TRPC6 inhibitor; HEK293 TRPC4/mu-opioid, membrane potential fluorescence; activity change, negative = inhibition, % at 10 µM; hit rate 61% among 920;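 active = rise or fall in signal beyond 3 SD of buffer-only wells in both replicate plates, either sign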;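 note: integrated kinetic ratio of fluorescence range over baseline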
HEK293 MPD ctr 2-1: second counter-screen for TRPC6 inhibitors: parental HEK293 cells; shares compounds with TRPC6 inhibitor; parental HEK293 membrane potential dye fluorescence; maximal acetylcholine challenge after compound addition; signal change vs control, % at 10 µM; hit rate 31% among 920; AID 2779;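 active = membrane potential signal moving either way by over 3 SD of the maximum-effect control, in both duplicate plates, meaning non-specific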
HEK293 MPD ctr-1: parental HEK293 nonspecific activity of TRPC6 inhibitors; hit rate 60% among 920; parental HEK293 membrane potential dye fluorescence; shares compounds with TRPC6 inhibitor; AID 2780; membrane potential signal change, % at 10 µM;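 active = membrane potential signal shifting up or down by more than 3 SD of buffer-only wells, on both duplicate plates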
HEK293 MPD ctr-2: parental HEK293 nonspecific activity of TRPC6 modulators | hit rate 51% among 2,400 | membrane potential signal change, % at 10 µM | shares compounds with TRPC6 inhibitor | membrane potential dye fluorescence;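 active = membrane potential signal moves up or down beyond 5 SD from buffer-only wells, on both duplicate plates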
HEK293 MPD ctr 2-2: second counter-screen for TRPC6 modulators: effect in parental HEK293 cells | shares compounds with TRPC6 inhibitor | membrane potential dye fluorescence; after compound, maximal acetylcholine stimulation | inhibition, % at 10 µM | hit rate 14% among 2,400;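 active = membrane potential signal drops by more than 5 SD from the mean control signal, in both duplicate plates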;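 note: plate controls were acetylcholine ECmax control wells for no effect and buffer only wells for full effect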
TRPC4 ctr mod: selectivity of TRPC6 modulators against mouse TRPC4; shares compounds with TRPC6 inhibitor; HEK293 TRPC4/mu-opioid, membrane potential fluorescence; percent change from control (negative = decrease, positive = increase), % at 10 µM; hit rate 69% among 2,400;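 active = membrane potential signal moved up or down beyond 5 SD of buffer control wells, in both duplicate plates, actives on both sides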;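 note: plate controls were assay buffer wells for no effect and DAMGO maximal-effect wells for full effect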
TRPC4/MOR inh 2: mouse TRPC4 off-target activity of TRPC6 modulators, second screen | hit rate 55% among 2,400 | inhibition, % at 10 µM | HEK293 TRPC4/mu-opioid, membrane potential dye fluorescence; stimulated with maximal-effect DAMGO | AID 488928 | shares compounds with TRPC6 inhibitor;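 active = drop in membrane potential signal beyond 5 SD of the control wells in both duplicate plates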;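 note: TRPC4 counter screen for TRPC6 hits run under conditions tuned for TRPC6 not TRPC4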
TRPC6 inh conf: confirmation of mouse TRPC6 inhibitors; shares compounds with TRPC6 inhibitor; HEK293-TRPC6, membrane potential dye, ACh-evoked depolarization; inhibition, % at 10 µM; hit rate 43% among 3,300; AID 488960;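 active = fluorescence ratio falls more than 5 SD below the full-stimulation control mean, in both duplicate runs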;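 note: integrated fluorescence ratio of peak minus minimum over baseline after agonist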
TRPC6 act confirm: mouse TRPC6 activator confirmation; shares compounds with TRPC6 inhibitor; HEK293-TRPC6 membrane potential dye fluorescence, FDSS; activation, % at 10 µM; hit rate 11% among 2,800; AID 488961;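 active = ratio signal rise beyond 5 SD above unstimulated control wells' mean, seen in both duplicate runs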;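 note: plate controls were buffer EC0 wells for no effect and acetylcholine ECmax response for full effect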
Numbers without * were called inactive; i = inactive; . = no result shown. Most compounds without a hit are left out; they make up all but 2.3% or so of the library.

SMILES	TRPC4 PAM	TRPC6 activator	TRPC4 act	TRPC6 inhibitor	TRPC4 inh	HEK293 MPD ctr-2	HEK293 MPD ctr 2-2	TRPC4 ctr mod	TRPC4/MOR inh 2	TRPC6 inh conf	TRPC6 act confirm	others
O=C(O)CCC(=O)NCCn1c(-c2ccccc2)csc1=Nc1ccccc1	i	i	i	i	i	.	.	.	.	.	.
COc1ccc(NC(=O)CSc2nc3ccccc3c(=O)n2CCCN2CCC(C)CC2)c(OC)c1	i	i	i	-9.24*	i	.	.	.	.	56.7%*	i	TRPC4 spec 2=22.5%*;TRPC4 spec=i;HEK293 MPD ctr 2-1=i;HEK293 MPD ctr-1=5.8%*
OCCN(CC#CCC(O)(c1ccccc1)C1CCCC1)CCO (stereo not given)	i	i	i	i	i	.	.	.	.	.	.
Cc1ccc2nc(NCCCN3CCOCC3)c(C=NCCCN3CCOCC3)c(=O)n2c1	i	i	i	-8.91*	i	-350.5%*	79.5%*	-66.5%*	53.0%*	63.5%*	i
CCN(C(=S)Nc1ccccc1F)C1CCCCC1	i	i	i	i	i	.	.	.	.	.	.
Oc1ccc(Cl)cc1Nc1nc(NCC2CCCO2)c2ccccc2n1 (stereo not given)	i	i	i	i	i	.	.	.	.	.	.
CSCc1ccc(C(=O)NC(C)c2ccc(-n3ccnc3)cc2)cc1 (stereo not given)	i	i	i	i	i	.	.	.	.	.	.
O=C1c2cccc3cccc(c23)C(=O)N1CC1CCN(CC(O)COCc2ccc3c(c2)OCO3)CC1 (stereo not given)	i	i	i	-7.28*	i	.	.	.	.	82.7%*	i	TRPC4 spec 2=19.0%*;TRPC4 spec=-27.8%*;HEK293 MPD ctr 2-1=33.0%*;HEK293 MPD ctr-1=-323.0%*
Cc1c(Cc2ccccc2)c(NCCN(C)C)n2c(nc3ccccc32)c1C#N	i	i	i	-5.97*	i	i	i	i	54.0%*	i	i
CCN(CC)CCC#CC(O)(c1ccccc1)C1CCCCC1 (stereo not given)	i	i	i	-7.61*	i	.	.	.	.	63.5%*	.	TRPC4 spec 2=62.5%*;TRPC4 spec=48.8%*;HEK293 MPD ctr 2-1=i;HEK293 MPD ctr-1=17.2%*
Cc1ccc(N2C(=O)CSC2c2c(F)cccc2Cl)cc1 (stereo not given)	i	i	i	-12.1*	i	.	.	.	.	83.6%*	i	TRPC4 spec 2=i;TRPC4 spec=i;HEK293 MPD ctr 2-1=-26.0%*;HEK293 MPD ctr-1=i
COc1ccc(OCC(O)CNC(=O)c2ccc(OC)cc2)cc1 (stereo not given)	i	i	i	i	i	.	.	.	.	.	.
COc1ccccc1NC(=O)COc1ccc(Br)cc1CNC1CCCC1	i	i	i	-7.56*	i	.	.	.	.	i	i	TRPC4 spec 2=54.0%*;TRPC4 spec=13.5%*;HEK293 MPD ctr 2-1=237.5%*;HEK293 MPD ctr-1=9.8%*
Cc1ccc(-c2nc(NCCN3CCOCC3)c3ccccc3n2)cc1	i	i	i	-6.25*	i	-209.5%*	i	-37.5%*	74.0%*	62.5%*	i
CCCc1ncc(C(O)(c2ccccc2)c2ccccc2)n1C	i	i	i	-8.76*	i	.	.	.	.	57.6%*	.	TRPC4 spec 2=i;TRPC4 spec=21.8%*;HEK293 MPD ctr 2-1=i;HEK293 MPD ctr-1=15.5%*
CN(C)c1ccc2c(c1)OC(N)=C(C#N)C2c1cccc(F)c1 (stereo not given)	i	12.3*	56*	i	i	413.0%*	i	29.5%*	45.0%*	i	43.5%*
